Test results published in ChEMBL document CHEMBL3808312, “Bioactive Constituents of Glycyrrhiza uralensis (Licorice): Discovery of the Effective Components of a Traditional Herbal Medicine” (J Nat Prod, 2016).
Active and inactive are the calls of the source. No cut-off for these calls is given here.

Assays:
HepG2 = test: Toxicity in human HepG2 cells at 20 to 40 uM; format: cell-based; conditions: hepg2, 40 µM
[1] = molecular target: T1, Nuclear factor erythroid 2-related factor 2 (Homo sapiens) (UniProt Q16236); test: Activation of NRF2 in human HepG2 cells assessed as induction of NQO-1 transcription by RT-PCR analysis; format: cell-based
T1 sequence (whole entry): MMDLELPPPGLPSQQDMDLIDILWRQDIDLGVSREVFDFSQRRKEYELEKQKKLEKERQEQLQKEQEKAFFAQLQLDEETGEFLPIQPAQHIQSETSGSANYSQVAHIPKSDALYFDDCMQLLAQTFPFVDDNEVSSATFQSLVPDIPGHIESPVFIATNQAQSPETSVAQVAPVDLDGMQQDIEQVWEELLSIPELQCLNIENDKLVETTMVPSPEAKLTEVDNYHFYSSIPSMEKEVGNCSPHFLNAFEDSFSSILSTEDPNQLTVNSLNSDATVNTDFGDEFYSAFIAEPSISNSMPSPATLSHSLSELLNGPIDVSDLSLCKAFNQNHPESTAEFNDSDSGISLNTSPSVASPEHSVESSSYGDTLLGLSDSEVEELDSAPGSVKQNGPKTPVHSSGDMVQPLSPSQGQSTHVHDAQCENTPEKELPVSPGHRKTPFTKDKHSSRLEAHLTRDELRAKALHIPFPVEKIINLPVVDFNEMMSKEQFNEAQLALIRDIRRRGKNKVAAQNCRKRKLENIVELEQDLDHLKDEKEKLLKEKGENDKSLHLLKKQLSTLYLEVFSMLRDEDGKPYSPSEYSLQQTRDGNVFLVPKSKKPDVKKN
Procedure, shortened: (§1)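 HepG2 cells treated with or without compound. HO-1 and NQO1 transcripts measured by RT-PCR after total RNA extraction and reverse transcription, amplified against β-actin with human primers. For protein, 20 μg lysate (RIPA) separated on 10% SDS-PAGE, blotted to PVDF, probed with antibodies to Nrf2, HO-1, NQO-1 and β-actin, and detected by ECL.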

[2] = molecular target: T1, Nuclear factor erythroid 2-related factor 2 (Homo sapiens); test: Activation of NRF2 transcription in human HepG2C8 cells at 20 uM after 6 hrs by luciferase reporter gene assay relative to control; format: cell-based
Procedure, shortened: (§2)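 Luciferase reporter in HepG2C8 cells, which are HepG2 stably transfected with an Nrf2 luciferase reporter and grown in MEM. Screened at 10 μM, with dose-response over 2.5−40 μM. Activity expressed as fold of control. tBHQ positive control.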

Mus musculus [3] = test: Hepatoprotective activity in ip dosed C57BL/6J mouse assessed as reduction in CCL4-induced serum ALT level administered qd for 3 days followed by CCL4 addition at 3 hrs post last dose measured after 24 hrs; format: functional, organism-based
Procedure, shortened: (§3)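 Seven-week-old male C57BL/6J mice, n = 10/group, given compound in corn oil (0.5 or 1 mg/mL) at 5 or 10 mg/kg ip once daily for 3 days. CCl4 at 200 μL/kg ip (2% v/v in corn oil) given 3 h after the last dose. Sacrifice at 24 h. Serum ALT/AST measured; liver GSH by GSH/GSSG kit normalized to BCA protein; left lobe H&E stained and scored blind at 4× and 20×.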

Mus musculus [4] = test: Hepatoprotective activity in C57BL/6J mouse assessed as prevention of CCL4-induced severe hepatic lesions at 5 mg/kg, ip administered qd for 3 days followed by CCL4 addition at 3 hrs post last dose measured after 24 hrs by hematoxylin-eosin staining; format: functional, organism-based; procedure, shortened: as §3
Mus musculus [5] = test: (§4) Hepatoprotective activity in C57BL/6J mouse assessed as attenuation of CCL4-mediated GSH level depletion measured as GSH level […] of protein at 5 mg/kg, ip administered qd for 3 days followed by CCL4 addition at 3 hrs post last dose measured after 24 hrs by GSH/GSSG assay (reference value: 0.86 +/- 0.38 nmol); format: functional; procedure, shortened: as §3
[6] = molecular target: T1, Nuclear factor erythroid 2-related factor 2 (Homo sapiens); test: Activation of NRF2 in human HepG2 cells assessed as induction of HO-1 transcription by RT-PCR analysis; format: cell-based; procedure, shortened: as §1
[7] = molecular target: T1, Nuclear factor erythroid 2-related factor 2 (Homo sapiens); test: Activation of NRF2 in human HepG2 cells assessed as upregulation of HO-1 level by Western blot analysis; format: cell-based; procedure, shortened: as §1
Mus musculus [8] = test: In vivo NRF2 activation in ip dosed C57BL/6J mouse assessed as increase in liver transcription of NQO-1 administered as qd for 3 days measured 3 hrs post last dose by qRT-PCR analysis; format: functional, organism-based
Procedure, shortened: (§5)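 Male C57BL/6J mice given compound in corn oil at 5 or 10 mg/kg ip for three consecutive days; controls received corn oil. Liver harvested 3 h after final dose. HO-1 and NQO-1 mRNA measured by qRT-PCR with mouse primers. Nrf2 and HO-1 protein measured by Western blot (20 μg, 10% SDS-PAGE, ECL).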

Mus musculus [9] = test: In vivo increase in HO-1 levels in C57BL/6J mouse liver at 5 to 10 mg/kg, ip qd administered for 3 days measured 3 hrs post last dose by Western blot analysis; format: functional, organism-based; procedure, shortened: as §5
[10] = molecular target: T1, Nuclear factor erythroid 2-related factor 2 (Homo sapiens); test: Activation of NRF2 in human HepG2 cells by Western blot analysis; format: cell-based; procedure, shortened: as §1
[11] = molecular target: T2, Tyrosinase (Homo sapiens) (UniProt P14679); test: Inhibition of tyrosinase (unknown origin) using L-tyrosine as substrate assessed as oxidation of L-tyrosine at 20 uM after 15 mins
T2 sequence (whole entry): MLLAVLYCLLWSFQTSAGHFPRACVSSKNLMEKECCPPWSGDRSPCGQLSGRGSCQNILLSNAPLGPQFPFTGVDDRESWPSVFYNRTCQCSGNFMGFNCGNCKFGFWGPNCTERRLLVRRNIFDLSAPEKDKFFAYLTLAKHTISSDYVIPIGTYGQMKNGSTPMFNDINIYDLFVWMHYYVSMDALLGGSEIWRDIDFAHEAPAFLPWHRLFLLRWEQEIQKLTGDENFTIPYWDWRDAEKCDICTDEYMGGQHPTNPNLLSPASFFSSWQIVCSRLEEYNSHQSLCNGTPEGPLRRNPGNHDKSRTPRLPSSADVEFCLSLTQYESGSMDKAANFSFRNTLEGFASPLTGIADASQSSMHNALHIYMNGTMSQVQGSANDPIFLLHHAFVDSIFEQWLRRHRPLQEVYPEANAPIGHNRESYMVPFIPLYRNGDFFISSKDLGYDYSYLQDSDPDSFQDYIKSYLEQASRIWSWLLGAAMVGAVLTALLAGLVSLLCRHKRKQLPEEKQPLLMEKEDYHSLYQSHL
Procedure, shortened: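 Tyrosinase at 333 U/mL (stock) in 45 mM sodium phosphate, pH 6.6, with 2 mM L-tyrosine (stock). Incubated 37 °C for 15 min; oxidation read at 492 nm. Screened at 20 μM; dose-response for IC50. Glyasperin C positive control.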

Influenza A virus = test: Antiviral activity against Influenza A virus A/WSN/33(H1N1) infected in MDCK cells at 100 uM preincubated with virus for 15 mins followed by cells addition measured at 36 hrs post infection; format: functional, A/WSN/1933(H1N1)
Procedure, shortened: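 MDCK canine kidney cells grown in DMEM and infected with influenza A/WSN/33 (H1N1). Compounds screened at 100 μM. Oseltamivir phosphate served as the positive control.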

[12] = molecular target: T1, Nuclear factor erythroid 2-related factor 2 (Homo sapiens); test: Activation of NRF2 transcription in human HepG2C8 cells at 40 uM after 6 hrs by luciferase reporter gene assay relative to control; format: cell-based; procedure, shortened: as §2
[13] = molecular target: T1, Nuclear factor erythroid 2-related factor 2 (Homo sapiens); test: Activation of NRF2 transcription in human HepG2C8 cells after 6 hrs by luciferase reporter gene assay; format: cell-based; procedure, shortened: as §2
[14] = molecular target: T1, Nuclear factor erythroid 2-related factor 2 (Homo sapiens); test: Activation of NRF2 transcription in human HepG2C8 cells at 10 uM after 6 hrs by luciferase reporter gene assay relative to control; format: cell-based; procedure, shortened: as §2
Mus musculus [15] = test: Hepatoprotective activity in ip dosed C57BL/6J mouse assessed as reduction in CCL4-induced serum AST level administered qd for 3 days followed by CCL4 addition at 3 hrs post last dose measured after 24 hrs; format: functional, organism-based; procedure, shortened: as §3
Mus musculus [16] = test: In vivo increase in NRF2 levels in C57BL/6J mouse liver at 5 to 10 mg/kg, ip qd administered for 3 days measured 3 hrs post last dose by Western blot analysis; format: functional, organism-based; procedure, shortened: as §5
Mus musculus [17] = test: In vivo NRF2 activation in ip dosed C57BL/6J mouse assessed as increase in liver transcription of HO-1 administered as qd for 3 days measured 3 hrs post last dose by qRT-PCR analysis; format: functional, organism-based; procedure, shortened: as §5
Mus musculus [18] = test: as §4, with “at 10” for “at 5”; format: functional; procedure, shortened: as §3

COc1cc(O)ccc1/C=C/C(=O)c1ccc(O)cc1 [ECHINATIN]
Activity (HepG2): Toxic
Activity [1]: Dose-dependent effect
fold change (FC) [2]: 6.8
Activity (Mus musculus [3]): Dose-dependent effect
Activity (Mus musculus [4]): Active
Activity (Mus musculus [5]): 2.42 nmol
Activity [6]: Dose-dependent effect
Activity [7]: Dose-dependent effect
Activity (Mus musculus [8]): Dose-dependent effect
Activity (Mus musculus [9]): Active
Activity [10]: Dose-dependent effect
inhibition [11]: Active
Activity (Influenza A virus): >30%
fold change (FC) [12]: 4.3
Activity [13]: Dose-dependent effect
fold change (FC) [14]: 5.46
Activity (Mus musculus [15]): Dose-dependent effect
Activity (Mus musculus [16]): Active
Activity (Mus musculus [17]): Dose-dependent effect
Activity (Mus musculus [18]): 2.58 nmol
